Assay results published in PMC3153576 (Biochemistry, 2011).

What was measured:
Type in all cases: binding
PRMT1-SAH complex [1] = molecular target: T1, PRMT1-SAH complex (Rattus norvegicus, UniProt Q63009); experiment: Stopped-flow dissociation from PRMT1-SAH; conditions: 100 μM SAH
Method in brief: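 Trapping experiment using rat His-PRMT1. 0.4 μM fluorescein-labelled H4 peptide (H4FLme1 or H4FLme2) was premixed with 2 μM PRMT1 and 100 μM SAH, then rapidly mixed with 50 μM unlabelled H4(1–20). Fluorescence recovery read at ex 495 nm, 510 nm long-pass emission; 4–6 injections averaged; double-exponential fit.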

PRMT1-SAH complex [2] = molecular target: T1, PRMT1-SAH complex; experiment: Stopped-flow association with PRMT1-SAH
Method in brief: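 His-tagged rat PRMT1 expressed in E. coli and Ni-resin purified. PRMT1 (2, 4, 6 μM) was preincubated with 100 μM SAH, then rapidly mixed with 0.4 μM fluorescein-labelled H4 peptide. Fluorescence quench read at ex 495 nm, 510 nm long-pass emission; 4–6 shots averaged. Traces fit double-exponential; kobs versus PRMT1 fit to two-step model for k1, k−1, k2, k−2.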

PRMT1 = PRMT1 (Rattus norvegicus, UniProt Q63009); experiment: Stopped-flow dissociation from PRMT1; conditions: compared with second phase in methylation course
PRMT1, sequence (Q63009 whole entry): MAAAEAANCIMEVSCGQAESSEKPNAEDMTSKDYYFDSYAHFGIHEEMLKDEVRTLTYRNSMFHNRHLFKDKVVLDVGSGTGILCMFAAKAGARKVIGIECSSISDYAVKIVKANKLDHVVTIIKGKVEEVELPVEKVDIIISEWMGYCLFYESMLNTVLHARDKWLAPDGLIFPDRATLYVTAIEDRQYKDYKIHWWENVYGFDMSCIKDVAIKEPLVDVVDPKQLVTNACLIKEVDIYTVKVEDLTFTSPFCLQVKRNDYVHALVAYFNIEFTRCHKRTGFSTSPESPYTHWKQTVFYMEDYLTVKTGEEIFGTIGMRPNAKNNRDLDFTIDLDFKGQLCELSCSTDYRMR

T1 sequence (Q63009 whole entry, one chain of several): as the sequence (Q63009 whole entry) above

koff from PRMT1-SAH relative to apo-PRMT1 (PRMT1-SAH complex [1]) | Observed first-order rate constant for binding (kobs) (PRMT1-SAH complex [2]; 2 μM PRMT1 in presence of the cofactor) [s⁻¹] | Association rate constant with PRMT1-SAH relative to apo PRMT1 (PRMT1-SAH complex [2]; 100 μM SAH) | k2 + k−2 (plateau of the slow phase) (PRMT1-SAH complex [2]; two-step binding model (eq 5), 100 μM SAH, 30°C) [s⁻¹] | Dissociation rate constant relative to slow-phase (methylation) rate constants (PRMT1) | Substance
about three-fold lower | 248 ± 3 | two-fold higher | 36 ± 2 | several thousand-fold larger | Ac-SGRme1GKGGKGDpr(FL)GKGGAKRHRK [H4FLme1]
– | – | – | – | several thousand-fold larger | Ac-SGRme2GKGGKGDpr(FL)GKGGAKRHRK [H4FLme2]
